# Source: ChEMBL document CHEMBL5303300, “EUbOPEN Chemogenomics Library - Multiplex” (2023)
# Several values for one entry are separate records, joined by “and”; a condition that tells them apart may be missing. Equal values may be shown once.
# System: Fibroblast
# Assay: Multiplex assay against human fibroblast
# Assay type: toxicity, cell-based
# Details: number of replicates 2
# How it was run: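 Values for tubulin, mitochondrial-mass and membrane-permeability phenotypes are per cents of cells with healthy nuclei. These cells were identified by CellPathfinder machine-learning gating of live cells that had been stained at seeding with Hoechst33342, BioTracker Green Microtubule Cytoskeleton Dye, MitoTracker Red and Annexin V Alexa Fluor 680 and imaged on a CQ1 microscope at 37°C and 5% CO2 after compound addition. The gating first set Hoechst high-intensity objects apart from normal cells, then split normal cells into healthy, pyknosed or fragmented nuclei, and pyknosed cells into mitotic or apoptotic.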
# [1] = 12 h, 1 µM, compound concentration 1 uM
# [2] = 12 h, 10 µM, compound concentration 10 uM
# [3] = 24 h, 1 µM, compound concentration 1 uM
# [4] = 24 h, 10 µM, compound concentration 10 uM
# [5] = 48 h, 1 µM, compound concentration 1 uM
# [6] = 48 h, 10 µM, compound concentration 10 uM
smiles,measurement,setting,value
CNc1ncc2cc(-c3ccc(-c4cccc(C)n4)cc3Cl)c(=O)n(C[C@H]3OC[C@H](N)CO3)c2n1,Population Apoptotic (%),[1],43% and 42%
same,Population Fragmented Nuclei (%),[1],9% and 17%
same,Population Healthy Nuclei (%),[1],51% and 52%
same,Population Hoechst High Intensity Objects (%),[1],0%
same,Population Membrane Permeable-Phenotype (%),[1],10%
same,Population Mitochondria Different-Phenotype (%),[1],0%
same,Population Mitotic Cells (%),[1],56% and 57%
same,Population Normal (%),[1],100%
same,Population Pyknosed Nuclei (%),[1],39% and 30%
same,Population Tubulin-Different-Phenotype (%),[1],21% and 18%
same,Total Cell Count,[1],176 and 246
same,Population Apoptotic (%),[2],44% and 35%
same,Population Fragmented Nuclei (%),[2],22% and 26%
same,Population Healthy Nuclei (%),[2],26% and 28%
same,Population Hoechst High Intensity Objects (%),[2],1% and 7%
same,Population Membrane Permeable-Phenotype (%),[2],23% and 16%
same,Population Mitochondria Different-Phenotype (%),[2],0%
same,Population Mitotic Cells (%),[2],55% and 64%
same,Population Normal (%),[2],98% and 92%
same,Population Pyknosed Nuclei (%),[2],50% and 45%
same,Population Tubulin-Different-Phenotype (%),[2],55% and 51%
same,Total Cell Count,[2],227 and 323
same,Population Apoptotic (%),[3],41% and 67%
same,Population Fragmented Nuclei (%),[3],14% and 21%
same,Population Healthy Nuclei (%),[3],56%
same,Population Hoechst High Intensity Objects (%),[3],0%
same,Population Membrane Permeable-Phenotype (%),[3],25% and 13%
same,Population Mitochondria Different-Phenotype (%),[3],0%
same,Population Mitotic Cells (%),[3],58% and 32%
same,Population Normal (%),[3],100% and 99%
same,Population Pyknosed Nuclei (%),[3],28% and 21%
same,Population Tubulin-Different-Phenotype (%),[3],29% and 15%
same,Total Cell Count,[3],179 and 248
same,Population Apoptotic (%),[4],45% and 65%
same,Population Fragmented Nuclei (%),[4],27% and 23%
same,Population Healthy Nuclei (%),[4],34% and 36%
same,Population Hoechst High Intensity Objects (%),[4],7% and 4%
same,Population Membrane Permeable-Phenotype (%),[4],31% and 34%
same,Population Mitochondria Different-Phenotype (%),[4],5% and 4%
same,Population Mitotic Cells (%),[4],54% and 34%
same,Population Normal (%),[4],92% and 95%
same,Population Pyknosed Nuclei (%),[4],38% and 39%
same,Population Tubulin-Different-Phenotype (%),[4],37% and 59%
same,Total Cell Count,[4],304 and 248
same,Population Apoptotic (%),[5],61% and 86%
same,Population Fragmented Nuclei (%),[5],22% and 24%
same,Population Healthy Nuclei (%),[5],64% and 66%
same,Population Hoechst High Intensity Objects (%),[5],0%
same,Population Membrane Permeable-Phenotype (%),[5],36% and 19%
same,Population Mitochondria Different-Phenotype (%),[5],0%
same,Population Mitotic Cells (%),[5],38% and 13%
same,Population Normal (%),[5],100%
same,Population Pyknosed Nuclei (%),[5],12% and 9%
same,Population Tubulin-Different-Phenotype (%),[5],39% and 19%
same,Total Cell Count,[5],171 and 237
same,Population Apoptotic (%),[6],42% and 24%
same,Population Fragmented Nuclei (%),[6],19% and 28%
same,Population Healthy Nuclei (%),[6],57% and 51%
same,Population Hoechst High Intensity Objects (%),[6],9% and 11%
same,Population Membrane Permeable-Phenotype (%),[6],40% and 39%
same,Population Mitochondria Different-Phenotype (%),[6],2% and 1%
same,Population Mitotic Cells (%),[6],57% and 75%
same,Population Normal (%),[6],90% and 88%
same,Population Pyknosed Nuclei (%),[6],23% and 20%
same,Population Tubulin-Different-Phenotype (%),[6],33% and 29%
same,Total Cell Count,[6],268 and 338
CNS(=O)(=O)c1ccc(N(C)C)c(Nc2ncnc3cc(OC)c(OC)cc23)c1,Population Apoptotic (%),[1],40% and 34%
same,Population Fragmented Nuclei (%),[1],11% and 10%
same,Population Healthy Nuclei (%),[1],55% and 63%
same,Population Hoechst High Intensity Objects (%),[1],0%
same,Population Membrane Permeable-Phenotype (%),[1],4% and 6%
same,Population Mitochondria Different-Phenotype (%),[1],0%
same,Population Mitotic Cells (%),[1],60% and 65%
same,Population Normal (%),[1],100%
same,Population Pyknosed Nuclei (%),[1],33% and 26%
same,Population Tubulin-Different-Phenotype (%),[1],9% and 6%
same,Total Cell Count,[1],136 and 169
same,Population Apoptotic (%),[2],41% and 28%
same,Population Fragmented Nuclei (%),[2],13% and 8%
same,Population Healthy Nuclei (%),[2],61% and 67%
same,Population Hoechst High Intensity Objects (%),[2],0%
same,Population Membrane Permeable-Phenotype (%),[2],4% and 6%
same,Population Mitochondria Different-Phenotype (%),[2],1%
same,Population Mitotic Cells (%),[2],58% and 71%
same,Population Normal (%),[2],99% and 100%
same,Population Pyknosed Nuclei (%),[2],24% and 23%
same,Population Tubulin-Different-Phenotype (%),[2],22% and 16%
same,Total Cell Count,[2],206 and 246
same,Population Apoptotic (%),[3],37% and 46%
same,Population Fragmented Nuclei (%),[3],11% and 13%
same,Population Healthy Nuclei (%),[3],54% and 60%
same,Population Hoechst High Intensity Objects (%),[3],0%
same,Population Membrane Permeable-Phenotype (%),[3],2% and 8%
same,Population Mitochondria Different-Phenotype (%),[3],0% and 2%
same,Population Mitotic Cells (%),[3],62% and 53%
same,Population Normal (%),[3],99%
same,Population Pyknosed Nuclei (%),[3],33% and 25%
same,Population Tubulin-Different-Phenotype (%),[3],8% and 10%
same,Total Cell Count,[3],136 and 162
same,Population Apoptotic (%),[4],56% and 43%
same,Population Fragmented Nuclei (%),[4],11% and 10%
same,Population Healthy Nuclei (%),[4],66% and 71%
same,Population Hoechst High Intensity Objects (%),[4],0%
same,Population Membrane Permeable-Phenotype (%),[4],7% and 2%
same,Population Mitochondria Different-Phenotype (%),[4],2%
same,Population Mitotic Cells (%),[4],43% and 56%
same,Population Normal (%),[4],100% and 99%
same,Population Pyknosed Nuclei (%),[4],22% and 17%
same,Population Tubulin-Different-Phenotype (%),[4],20% and 12%
same,Total Cell Count,[4],207 and 220
same,Population Apoptotic (%),[5],53% and 68%
same,Population Fragmented Nuclei (%),[5],20% and 18%
same,Population Healthy Nuclei (%),[5],59% and 65%
same,Population Hoechst High Intensity Objects (%),[5],0%
same,Population Membrane Permeable-Phenotype (%),[5],10% and 7%
same,Population Mitochondria Different-Phenotype (%),[5],1%
same,Population Mitotic Cells (%),[5],46% and 31%
same,Population Normal (%),[5],99% and 100%
same,Population Pyknosed Nuclei (%),[5],19% and 15%
same,Population Tubulin-Different-Phenotype (%),[5],15% and 8%
same,Total Cell Count,[5],154 and 185
same,Population Apoptotic (%),[6],62% and 75%
same,Population Fragmented Nuclei (%),[6],17% and 14%
same,Population Healthy Nuclei (%),[6],68% and 78%
same,Population Hoechst High Intensity Objects (%),[6],0%
same,Population Membrane Permeable-Phenotype (%),[6],6% and 3%
same,Population Mitochondria Different-Phenotype (%),[6],2% and 3%
same,Population Mitotic Cells (%),[6],37% and 25%
same,Population Normal (%),[6],99% and 100%
same,Population Pyknosed Nuclei (%),[6],14% and 7%
same,Population Tubulin-Different-Phenotype (%),[6],12% and 11%
same,Total Cell Count,[6],193 and 207
